# EWS-Fli inh = EWS/Fli-driven NR0B1 reporter inhibitors, primary screen, A673 cells, NR0B1 luciferase, luminescence, MLPCN library. viability-normalised. inhibition, % at 12.6 µM. actives 0.67% (n = 350,000). AID 651661, 2012;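 active = mean inhibition of at least 50% after viability correction, with every replicate also passing that limit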;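 also: firefly luciferase signal divided by Alamar Blue viability fluorescence both relative to DMSO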
# XiGFP reactiv = activators of inactive X chromosome reactivation, primary screen, imaging, XiGFP fibroblasts, GFP high-content imaging, set 2; XiGFP mouse fibroblasts, % GFP-positive cells imaging, 3 d; cells co-treated with 5-aza-dC sensitizer; scaled so ellipticine positive control = 100%; activation, % at 7.58 µM; actives 0.055% (n = 360,000); AID 743238, 2013;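 active = mean normalized replicate activation at least 10% and every replicate at or above 10%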;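 also: 0% = median of on-plate neutral control wells and 100% = ellipticine 6 µM median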
#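 Assay system: SV40-immortalized XiGFP fibroblast cells, line 68-5-11; buffer or medium: DMEM plus 5-aza-dC sensitizer; compound: one concentration, pinned; timing: compounds 3 days, fix/stain 15 min at room temperature; benchmarks: positive control ellipticine, 6 µM final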
# PAX8 reporter = inhibitors of PAX8-driven TPO luciferase reporter, primary screen, RMG-I cells, single concentration. inhibition, % at 12.6 µM. AID 652154, 2013. actives 1.2% (n = 360,000). SteadyGlo, 24 h;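 active = mean replicate inhibition at least 60% with every replicate also reaching 60%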;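 also: luciferase light reporting Pax8 driven TPO promoter activity; plate controls were median of neutral control wells for no effect and mitoxantrone controls for full effect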
# PGC1a acetyl inh = inhibitors of PGC1a acetylation signal, primary screen, cell-based, U2OS, AlphaScreen, inhibitor mode; AlphaScreen anti-acetyl-lysine; with virally co-expressed GCN5 acetyltransferase; inhibition, % at 15.6 µM; actives 0.17% (n = 350,000); AID 651687, 2012;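 active = every replicate shows inhibition of at least 40%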;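 also: 0% = neutral control wells and 100% = positive control wells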
# AF4-AF9 inh = inhibitors of AF4 peptide binding to AF9, primary screen, biochemical, AlphaScreen, biotin-AF4 peptide, FLAG-AF9, single point. AID 651704, 2012. inhibition, % at 10 µM. actives 0.47% (n = 350,000). Protein AF-9 (Homo sapiens), P42568;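 active = every replicate reaching a set inhibition limit, whatever the replicate mean, cut at about 25% in these data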;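 also: 0% = plate neutral control median and 100% = total signal loss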
# Target sequence (P42568 whole entry, looked up): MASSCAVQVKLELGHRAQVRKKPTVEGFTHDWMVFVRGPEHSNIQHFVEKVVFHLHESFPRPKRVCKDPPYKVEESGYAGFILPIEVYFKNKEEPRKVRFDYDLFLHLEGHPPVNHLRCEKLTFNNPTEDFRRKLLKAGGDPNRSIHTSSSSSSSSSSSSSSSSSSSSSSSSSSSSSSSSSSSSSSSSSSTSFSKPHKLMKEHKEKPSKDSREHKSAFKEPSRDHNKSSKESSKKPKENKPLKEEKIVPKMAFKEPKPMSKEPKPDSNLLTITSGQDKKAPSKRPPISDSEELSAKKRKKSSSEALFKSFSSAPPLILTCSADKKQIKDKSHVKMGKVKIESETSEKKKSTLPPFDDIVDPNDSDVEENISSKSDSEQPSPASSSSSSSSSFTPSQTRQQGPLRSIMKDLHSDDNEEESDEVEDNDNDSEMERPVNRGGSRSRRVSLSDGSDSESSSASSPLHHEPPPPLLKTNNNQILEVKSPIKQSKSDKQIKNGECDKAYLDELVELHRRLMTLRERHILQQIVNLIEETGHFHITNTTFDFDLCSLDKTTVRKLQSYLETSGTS
# INS-1E GSIS act = GLuc luminescence reporter in INS-1E cells, primary screen for activators of glucose-dependent secretion of insulin; actives 0.61% (n = 370,000); activation, % at 16.6 µM; INS-1E GLuc reporter insulin secretion, 2-3 h;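 active = lowest replicate activation of at least 40%, so every replicate reaches that level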;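 also: 0% = median of neutral control wells and 100% = median of IBMX positive control wells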
# * marks the source's active call; other numbers are inactive results; . = no result given. Compounds with a hit are over-represented: about 2.1% of the library has one in this group of screens.
SMILES,EWS-Fli inh,XiGFP reactiv,PAX8 reporter,PGC1a acetyl inh,AF4-AF9 inh,INS-1E GSIS act
COc1ccc2c3c([nH]c2c1)[C@H](CO)N(Cc1cc(F)ccc1F)CC31CCN(C)CC1,.,0,.,.,.,3
O=C(Nc1csc([N+](=O)[O-])c1)Nc1c(Cl)cccc1Cl,6,0,5,-5,-2,-12
CCCn1c(NC(=O)c2ccccc2)nc2ccccc21,.,.,.,-1,.,-4
CCCCCC(=O)N/N=C(\C)c1ccc(N2CCCCC2)cc1,-20,0,126*,.,13,-7
COCC(=O)Nc1ccc2c(c1)C(=O)N(C)C[C@@H](OC)[C@@H](C)CN(CC1CCCCC1)[C@H](C)CO2,0,0,.,-5,0,-2
CC(C)(C)c1ccc(C(=O)c2c[nH]c(C(=O)NCc3cccnc3)c2)cc1,.,.,.,-257,.,.
Cn1c(SCC(=O)N2c3ccccc3Sc3ccccc32)nc2ccccc21,9,1,10,.,10,5
C/C=C1\COC(C(=O)NCc2cccc(OC)c2OC)(C(F)(F)F)C=C1C=C1CCCCC1 (centres undefined),19,0,16,-31,0,73*
Cc1ccc(S(=O)(=O)N(C)C[C@H]2OCCCC[C@H](C)Oc3ccc(N(C)C)cc3C(=O)N([C@H](C)CO)C[C@H]2C)cc1,-10,0,20,-6,7,4
CCCC(=O)Nc1ccc2c(c1)C(=O)N(C)C[C@@H](OC)[C@H](C)CN(Cc1ccncc1)[C@@H](C)CO2,-2,0,.,0,.,4
COc1ccc(C2=Nn3c(nnc3-c3cccnc3)SC2)cc1OC,.,.,.,8,.,.
CC(C)Cn1c(=O)n(C)c(=O)c2[nH]cnc21,-3,0,4,4,-2,73*
C=CCn1c(SCC(=O)c2c(N)n(C)c(=O)n(C)c2=O)nc2sc(C)c(C)c2c1=O,.,.,.,5,.,309*
CCOc1ccccc1N(CC(=O)NCCOC)C(=O)CCC(=O)Nc1ccccn1,0,0,-3,.,0,-8
O=C(Cn1ncc(Cl)c(Cl)c1=O)NC1CCCCC1,51*,1,54,.,2,-13
COC(=O)c1cccc(NC(=O)c2cc3ccccc3o2)c1,84*,0,-96,-5,-6,.
O=C(CCl)N(Cc1cc(=O)[nH]c2ccccc12)c1ccccc1,15,0,53,.,0,-1
C[C@@H]1CN([C@@H](C)CO)C(=O)Cc2cc(NC(=O)C3CC3)ccc2O[C@H]1CN(C)Cc1ccc(-c2ccccc2)cc1,8,0,91*,0,8,-14
O=c1cc(-c2ccccc2)oc2c1ccc1ccccc12,-15,.,.,.,0,-3
CCOc1ccc(-c2cc(CCCC(=O)NCc3ccco3)no2)cc1,71*,0,-1,9,-3,-33
CN1C(=O)c2cc(NC(=O)C3CCCCC3)ccc2OC[C@H]2O[C@H](CC(=O)NCCc3ccncc3)CC[C@H]21,1,0,7,4,1,-3
C[C@@H]1CN([C@H](C)CO)C(=O)Cc2cc(NC(=O)C3CCCCC3)ccc2O[C@H]1CN(C)C(=O)NC1CCCCC1,7,0,-2,2,-1,-11
COc1ccc(S(=O)(=O)N(C)C[C@@H]2OCCCC[C@H](C)Oc3ccc(NC(=O)Nc4ccc(F)cc4)cc3C(=O)N([C@@H](C)CO)C[C@@H]2C)cc1,27,0,35,-7,0,-3
Cc1ccc(S(=O)(=O)Nc2ccc3c(c2)C(=O)N([C@H](C)CO)C[C@H](C)[C@H](CN(C)S(=O)(=O)c2ccc(Cl)cc2)OCCCC[C@H](C)O3)cc1,18,0,66*,10,.,18
COc1ccc(CCn2c(C3CCCCC3)nc3c(c(=O)c4ccccc4n3C)c2=O)cc1,56*,0,40,-20,0,-1
CCOc1nc(NC(=O)NS(=O)(=O)c2cccc(Cl)c2)nc(-c2ccccc2)n1,-5,0,-13,21,2,71*
